ADAM17 inh = inhibits human ADAM17; P78536; recombinant ADAM17, EDANS/DABCYL FRET peptide cleavage; inhibition, % at 6.95 µM; 370,000 compounds, 0.83% hits; AID 720648;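 active = inhibition above the mean of compounds lying between control limits plus 3 SD, set per campaign, cut at about 8.5% in these data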
NR2E3 ag-1 = human photoreceptor-specific nuclear receptor agonism; inhibition of corepressor binding, % at 3.98 µM; CHO-S Gal4-NCOR/VP16-NR2E3 two-hybrid, luciferase; AID 602229; 360,000 compounds, 0.35% hits; Q9Y5X4;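 active = inhibition above the mean of all tested compounds plus 3 SD, cut at about 70% in these data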;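 note: higher means lower luciferase signal from less NR2E3 corepressor binding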
Target sequence (Q9Y5X4 whole entry, looked up, the tested form may be a part): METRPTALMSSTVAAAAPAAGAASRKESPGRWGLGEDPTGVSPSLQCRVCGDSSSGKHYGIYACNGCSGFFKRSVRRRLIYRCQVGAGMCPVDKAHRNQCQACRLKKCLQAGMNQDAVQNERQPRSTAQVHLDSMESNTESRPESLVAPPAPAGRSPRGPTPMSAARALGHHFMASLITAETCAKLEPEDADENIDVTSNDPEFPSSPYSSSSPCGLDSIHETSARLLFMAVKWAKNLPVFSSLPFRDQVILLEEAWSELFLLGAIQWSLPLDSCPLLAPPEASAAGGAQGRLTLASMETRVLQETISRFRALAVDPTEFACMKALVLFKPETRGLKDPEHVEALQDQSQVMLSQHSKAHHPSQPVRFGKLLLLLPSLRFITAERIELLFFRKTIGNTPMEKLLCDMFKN
proKLK7 act = activates the human kallikrein-7 zymogen. P49862. purified proKLK7, EDANS-DABCYL substrate fluorescence; 100% is mature enzyme control, 0% vehicle. activation, % at 7 µM. 370,000 compounds, 0.9% hits. AID 652039;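 active = activation above the mean of all tested compounds plus 3 SD, computed per campaign excluding outliers beyond control limits, cut at about 13% in these data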
NR2E3 ag-2 = agonists of human nuclear receptor NR2E3. Q9Y5X4. GST-NR2E3/biotin-RetCOR TR-FRET, 1536-well. inhibition of corepressor binding, % at 4.78 µM. 320,000 compounds, 0.12% hits;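 active = percent inhibition above the cutoff of mean plus 3 SD of all tested compounds, set per screening campaign, cut at about 20% in these data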
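System: GST-tagged NR2E3 plus biotinylated RetCOR corepressor; Buffer or medium: pH 7.5 Tris-based buffer; Probe or stimulus: RetCOR corepressor, biotinylated, 7 nM; Doses: compound at 4.8 µM, single dose; Schedule: 5 h incubation at 4 °C; Technique: time-resolved FRET; Evaluation: percent inhibition of TR-FRET ratio; Replication: one well per compound, singlicate testing.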
GASC-1 inh = inhibitors of human GASC-1 (JMJD2C) demethylase. GST-JMJD2C(1-420) H3K9me3 demethylation, DELFIA europium. inhibition, % at 2.35 µM. 330,000 compounds, 0.069% hits;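 active = more than half of a compound's replicate wells show inhibition beyond 50%, single wells judged on their own value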;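 note: signal counts dimethyl H3K9 product captured on neutravidin plate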
ADAM10 inh = inhibits human ADAM10 | O14672 | recombinant ADAM10, EDANS/DABCYL FRET peptide cleavage, 3 h | inhibition, % at 7 µM | 370,000 compounds, 0.62% hits | AID 720582;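 active = inhibition above a per-campaign cutoff equal to the mean of compounds falling between control-based bounds plus 3 SD, cut at about 20% in these data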
proKLK7 act conf = confirmation of human kallikrein-7 zymogen activators. shares compounds with proKLK7 act. purified proKLK7, EDANS-DABCYL substrate fluorescence; scaled: vehicle 0, mature enzyme 100. activation, % at 7 µM. 3,200 compounds, 68% hits. AID 686949;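 active = activation, as change over the incubation, above the mean of all tested compounds plus 3 SD, cut at about 13% in these data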
EDANS-DABCYL int = optically interferes with EDANS-DABCYL signal, flagging KLK7 hits | shares compounds with proKLK7 act | EDANS-DABCYL substrate fluorescence interference, no enzyme, 4 h; solvent 0%, active enzyme control 100% | activation, % at 7 µM | 3,200 compounds, 80% hits;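 active = activation above the all-compound mean plus 3 SD, ignoring values outside control-based bounds, cut at about 4.8% in these data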;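 note: value is the 4 h activation minus the activation read at time zero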
Numbers stand for hits; – = inactive; · = no result given. The list is not random: actives were taken first. Their share in the collection is about 2.5%.

SMILES | ADAM17 inh | NR2E3 ag-1 | proKLK7 act | NR2E3 ag-2 | GASC-1 inh | ADAM10 inh | proKLK7 act conf | EDANS-DABCYL int
Oc1ccc(C=Nc2ccccc2-c2nc3ccccc3[nH]2)c(O)c1 | – | – | 38 | – | – | – | – | –
c1cc(-c2ccc(CN3CCOCC3)cc2)n2ccnc2c1 | – | – | 24 | · | · | – | 21 | 22
O=c1c(-c2ccccc2)coc2c(CN3CCCC3)c(O)ccc12 | – | – | 67 | – | – | – | 39 | 49
O=c1[nH]c2cc3c(cc2cc1C(c1nnnn1CC1CCCO1)N1CCCC1)OCO3 (stereo unspecified) | – | – | 14.8 | – | – | – | – | 9.4
N#CCc1nn2c(-c3ccccc3)ccnc2c1C#N | – | – | 15 | – | – | – | – | 4.7
O=C(/C=C/[C@H]1O[C@@H](n2ccc(=O)[nH]c2=O)[C@H](O)[C@@H]1O)NCc1ccccc1 | – | – | – | · | · | – | · | ·
CCOC(=O)CC1(NC(=O)C2CCC(=O)N(Cc3ccccc3OC)C2)CCCCC1 (stereo unspecified) | – | – | – | · | – | – | · | ·
COC(=O)C1=NN(c2cccc(C)c2)C2C(=O)N(c3ccccc3OC)C(=O)C12 (stereo unspecified) | – | – | 15 | – | – | – | – | –
CCOC(=O)c1sc2c(c1C)c(=O)n(CCO)c(=O)n2Cc1ccccc1 | – | – | – | – | – | – | · | ·
CCS(=O)(=O)c1ccc(O)c(NC(=O)CC2(CC(=O)O)CCCC2)c1 | – | – | – | – | – | – | · | ·
CCN(CC(=O)NCc1ccc(F)cc1)C(=O)/C=C/c1cc(OC)ccc1OC | – | – | 69 | · | – | – | 60 | 66
COc1ccccc1Oc1c(C)oc2c(CN(C)C)c(O)ccc2c1=O | – | – | 51 | – | – | – | 66 | 71
CCc1cc(=O)oc2c(CN3CCN(C)CC3)c(O)c(Cl)cc12 | – | – | 69.0 | – | – | – | 62.3 | 69.8
CSCC[C@H](NC(=O)c1ccco1)c1nnc2ccccn12 | – | – | – | – | – | – | · | ·
Cc1cc(C)c2nc(C(F)(F)F)c(C#N)c(N)c2c1 | – | – | – | – | – | – | · | ·
Oc1ccccc1C=Nc1ccccc1-c1nc2ccccc2[nH]1 | – | – | 77 | – | – | – | – | –
COc1ccc(Cn2ccc3ccc(-c4ccc5ccn(Cc6ccccc6)c5c4)cc32)cc1 | – | · | – | · | · | – | · | ·
COc1ccc(NC(=O)c2cc(-c3ccco3)nc3ccccc23)cc1 | – | – | 15 | – | – | – | 14 | 20
COc1cc2c(C#N)c(N3CCN(C)CC3)nc(N)c2c(N)n1 | – | – | 65 | – | – | – | 48 | 61
NS(=O)(=O)c1cccc(NC(=O)CN2CCN(Cc3ccc4c(c3)OCO4)CC2)c1 | – | – | – | – | – | – | · | ·
COc1ccc(-c2cc(C(=O)Nc3ccc(S(N)(=O)=O)cc3)c3ccccc3n2)cc1OC | – | – | 131 | – | – | – | 77 | 95
COc1ccc(C(=O)O/N=C(\N)c2ccccn2)cc1 | – | – | – | – | – | – | · | ·
N#CC(=Cc1ccncc1)c1ccccc1 | – | – | – | · | · | – | · | ·
COCCNC(=S)NCCc1ccc(Cl)cc1Cl | – | – | – | – | – | – | · | ·
O=C(O)CCCN1C(=O)C2C3CCC(O3)C2C1=O (stereo unspecified) | – | – | – | – | – | – | · | ·
COc1ccc(NC(=O)C2C(c3ccccc3)C2(Cl)Cl)cc1 (stereo unspecified) | – | – | – | – | – | – | · | ·
Cc1ccsc1C1Nc2ccccc2C(=O)N1O (stereo unspecified) | – | – | – | – | – | – | · | ·
COCCN(C(=O)c1ccc(-c2ccc(Cl)cc2)o1)c1c(N)n(Cc2ccccc2)c(=O)[nH]c1=O | – | – | 39 | – | – | – | 29 | 30

Bioassay records as filed in PubChem BioAssay.
